dFosB act-1: enhances mouse delta FosB homodimer DNA binding; AID 493131; activation, % at 25 µM; P13346; purified delta FosB, TAMRA-CDK5 oligo fluorescence polarization; percent of positive-control signal above neutral wells; hit rate 0.99% among 340,000;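 active means mean activation above about 17%, with every replicate also reaching it, limit read from the data, passing the limit was not always enough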
Target sequence (P13346 whole entry, looked up): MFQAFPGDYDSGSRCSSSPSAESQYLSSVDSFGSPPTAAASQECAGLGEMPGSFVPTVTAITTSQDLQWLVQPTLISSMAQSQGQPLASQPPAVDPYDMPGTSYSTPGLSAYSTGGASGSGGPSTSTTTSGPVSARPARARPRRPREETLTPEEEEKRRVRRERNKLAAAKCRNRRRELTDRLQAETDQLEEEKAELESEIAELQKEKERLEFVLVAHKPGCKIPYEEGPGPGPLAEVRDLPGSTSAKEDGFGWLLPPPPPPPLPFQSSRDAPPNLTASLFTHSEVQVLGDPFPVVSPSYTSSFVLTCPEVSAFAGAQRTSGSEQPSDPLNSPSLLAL
SR-BI HDL uptake: blocks mouse SR-BI lipid uptake from DiI-HDL. inhibition, % at 12.5 µM. ldlA[mSR-BI] CHO cells, DiI-HDL uptake fluorescence, 3 h. Q61009. hit rate 0.96% among 320,000. AID 488896;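 active means mean replicate inhibition of at least 70% and a set share of replicates each scoring 70 or more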;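 further: 0% = median of neutral control wells and 100% = median of positive control wells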
SR-BI DiI-HDL act: SR-BI HDL lipid transfer activation; CHO ldlA[mSR-BI] cells, DiI-HDL uptake fluorescence, 3 h; 100 = double the neutral-control signal; activation, % at 12.5 µM; hit rate 0.096% among 320,000; AID 504775;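 active means mean replicate activation of at least 60% and every replicate at or above 60%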;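 further: 0% = median plate neutral-control signal and 100% = twice that signal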
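Assay system: CHO ldlA[mSR-BI] cells, LDL receptor-null, SR-BI overexpressing; medium: Ham's F12 with 0.5% BSA, HEPES 25 mM, pH 7.4; also added: DiI-HDL 10 µg/mL; timing: 3 h uptake period with compound, 37 °C; signal: DiI fluorescence, bottom read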
XiGFP reactiv: X-chromosome reactivation activator | activation, % at 7.58 µM | AID 743238 | hit rate 0.055% among 360,000 | XiGFP mouse fibroblasts, % GFP-positive cells imaging, 3 d; cells co-treated with 5-aza-dC sensitizer; scaled so ellipticine positive control = 100%;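 active means mean normalized replicate activation at least 10% and every replicate at or above 10%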;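 further: 0% = median of on-plate neutral control wells and 100% = ellipticine 6 µM median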
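material = 68-5-11 XiGFP fibroblast line | medium = DMEM plus 5-aza-dC sensitizer | schedule = 3 days compound exposure | benchmarks = positive control ellipticine, 6 µM final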
rRNA inh HTS: inhibitors of bacterial rRNA selective over humanized ribosomes; hit rate 1.6% among 350,000; E. coli WT GFP vs humanized-ribosome RFP mutants, fluorescence, 24 h; stronger effect = lower value; DMSO median 0, no signal -100; GFP signal change (wild-type ribosome), % (test concentration not listed);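 active means significant combined selectivity score with lowered wild-type GFP, culture density cut under 30%, mutant RFP and density less affected; inactive means any of these conditions unmet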
PvdQ inh: P. aeruginosa PvdQ acylase inhibition; AID 488965; hit rate 0.063% among 340,000; purified PvdQ acylase, fluorescence plate reader; inhibition, % at 10 µM; in the data active means inhibition above about 30%, passing the limit was not always enough;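 further: 0% = vehicle neutral wells and 100% = reference inhibitor wells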
dFosB act-2: delta FosB (mouse) homodimer activation; shares compounds with dFosB act-1; 2,400 tested, under 10 active; activation, % at 24.9 µM; purified delta FosB, TAMRA-CDK5 oligo fluorescence polarization; normalised: neutral wells 0, positive control 100;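 active means highest replicate activation at or above 34% and every replicate reaching that threshold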;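 further: higher polarization means more probe DNA bound by delta FosB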
Active calls of the source: *; ? = inconclusive; · = no result given. Only some compounds are listed: those with a hit (about 2.6% of all), similar ones and a draw of the others.

SMILES	dFosB act-1	SR-BI HDL uptake	SR-BI DiI-HDL act	XiGFP reactiv	rRNA inh HTS	PvdQ inh	dFosB act-2
Cc1ccc(S(=O)(=O)c2cn(CC(=O)Nc3ccccc3)c3ccc(F)cc3c2=O)cc1	30*	-20	20	0	2	-15	2
Cc1cccc(NC(=O)c2cc(-c3cc(C)c(C)cc3O)n[nH]2)c1	-5	-14	14	0	6	-8	·
O=C(Cc1csc(Nc2nc(=S)[nH]c3ccccc23)n1)NCc1ccccc1Cl	49*	28	-28	·	·	2	7
COc1ccc(CN(C)C[C@H]2Oc3ccc(NC(=O)C4CCCCC4)cc3C(=O)N([C@@H](C)CO)C[C@H]2C)cc1	·	·	·	-1	2	·	·
COc1ccc(S(=O)(=O)N(C)C[C@H]2Oc3c(NC(=O)Nc4ccc(C(F)(F)F)cc4)cccc3C(=O)N([C@H](C)CO)C[C@@H]2C)cc1	66*	-49	49	-1	-5	-8	0
COc1ccc(Cl)cc1NC(=O)COC(=O)c1cc(C)oc1C	0	46	·	0	7	-13	·
CCc1ccc(NC(=O)C(C)OC(=O)c2cc(=O)[nH]c3ccc(S(=O)(=O)Nc4ccc(F)cc4)cc23)cc1 (stereo not given)	100*	-8	8	0	·	-16	-2
O=C(COc1ccc(Br)cc1)Nc1ccccc1C(=O)NC1CC1	29*	29	-29	0	-7	-6	5
O=C1CN(C(=O)COC(=O)CCc2ccccc2)c2ccccc2N1	-3	8	-8	0	1	-2	·
CCn1c(SCC(=O)Nc2ccc(C(C)=O)cc2)nc2c([nH]c3ccccc32)c1=O	33*	18	-18	0	16	-7	3
Cc1nc(C)c(-c2ccccc2)c(=O)[nH]1	3	-19	19	·	·	-12	·
COc1ccc(/C=N\NC(=O)c2ccc(-c3ccccc3)cc2)cc1COC(C)=O	34*	59	-59	0	-25*	-10	-5
COc1ccc(COC(=O)c2ccc(S(=O)(=O)N3CCC(C)CC3)cc2)cc1	19*	3	-3	0	10	3	0
COC(=O)C1=C(C)N(c2cccc3ccccc23)C(=O)C1	-2	-248	?	·	·	-5	·
Cc1noc(C)c1NC(=O)N(C)C[C@H]1Oc2c(NC(=O)c3ccc(-c4nccs4)cc3)cccc2C(=O)N([C@H](C)CO)C[C@H]1C	·	·	·	-1	0	·	·
O=C(CCNS(=O)(=O)c1ccccc1C(F)(F)F)NNC(=O)c1csc(N2CCOCC2)n1	2	-19	19	0	11	-8	·
COc1ccc(/C(C)=N/NC(=O)c2nnn(-c3nonc3N)c2-c2ccccc2)cc1	30*	·	·	0	5	-9	7
COc1ccc2nc(N(CCN(C)C)C(=O)/C=C/c3cccs3)sc2c1	42*	34	-34	0	-19	-11	-8
CC(=O)Oc1ccc(C(=O)Nc2cccc(C(=O)c3cccc(NC(=O)c4ccc(OC(C)=O)cc4)c3)c2)cc1	57*	31	-31	0	·	5	2
N#C/C(=C\c1cn(Cc2cccc(F)c2)c2ccccc12)C(=O)NCc1ccco1	37*	38	-38	0	·	10	5
COc1ccc(C(=O)Nc2ccc(NC(=O)c3ccco3)cc2)cc1	51*	·	·	0	14	2	1
CCOc1ccccc1N(C(=O)Nc1ccc(Cl)cc1)C1=NC(C)CS1 (stereo not given)	5	-1	1	0	-20	-19	·
COc1ccc2c(c1)c(=O)c(C(=O)c1ccc(F)cc1)cn2CC(=O)Nc1ccc(F)cc1	20*	11	-11	0	6	-1	-3
Cc1ccc(-c2noc(C3CCCN(C(=O)c4ccccc4)C3)n2)o1 (stereo not given)	-17	-16	16	·	·	8	·
O=C(Nc1ccc(Br)cn1)c1ccc2nccnc2c1	43*	5	-5	·	·	-13	0
